# Bioassay records: PubChem BioAssay, Broad Institute
# T cruzi growth-1 = blocks T. cruzi growth in NIH3T3 culture; inhibition, % at 8.34 µM; AID 624255; T. cruzi beta-gal in NIH3T3, GalScreen luminescence, 90 h; 5.9% of 77,000 active;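 active = mean inhibition above about 93%, with at least 55% of replicates each passing it, limit read from the data, passing the limit was not always enough; inconclusive = only one of those two conditions holds; inactive = neither condition holds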
# GASC1 inh = KDM4C (human) demethylase inhibition | inhibition, % at 12.5 µM | GST-KDM4C 2-372, H3K9me3 peptide, LANCE TR-FRET | 0.15% of 96,000 active | AID 720574;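 active = mean replicate inhibition above about 25%, with at least 55% of replicates also reaching it, limit read from the data, passing the limit was not always enough; inconclusive = only one of those two conditions met; inactive = neither condition met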
# Target sequence (Q9H3R0 2-372 limits assumed): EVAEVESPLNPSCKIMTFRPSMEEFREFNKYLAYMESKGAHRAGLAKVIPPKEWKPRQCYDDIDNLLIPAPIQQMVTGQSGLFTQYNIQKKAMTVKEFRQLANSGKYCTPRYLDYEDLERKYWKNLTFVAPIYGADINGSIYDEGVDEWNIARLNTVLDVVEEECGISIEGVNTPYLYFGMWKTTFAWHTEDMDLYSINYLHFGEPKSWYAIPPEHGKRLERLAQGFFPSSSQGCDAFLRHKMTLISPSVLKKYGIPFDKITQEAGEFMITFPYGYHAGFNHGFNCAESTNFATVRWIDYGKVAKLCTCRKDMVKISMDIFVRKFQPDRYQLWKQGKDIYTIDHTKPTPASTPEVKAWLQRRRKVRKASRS
#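 Test system: N-terminal GST-fused human GASC-1 (KDM4C) fragment, residues 2-372; quantity: GASC-1 enzyme at 10 nM final in reaction; dosing: single dose; schedule: 30 min demethylation and 1 h detection at room temperature; signal: LANCE TR-FRET, excitation 340 nm, emissions 618 and 671 nm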
# IDH1 mut inh = inhibitors of human IDH1 R132H; 0.18% of 70,000 active; O75874; AID 624101; IDH1 R132H reductase, diaphorase/resazurin fluorescence, 60 min; inhibition, % at 10 µM; in the data active = inhibition above about 34%; inconclusive = no clear call, values can overlap the other calls; inactive = below about 11%;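 note: 0% = DMSO and 100% = no enzyme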
# Pf Dd2 growth = inhibitors of Plasmodium falciparum Dd2 growth. P. falciparum Dd2 growth, SYBR Green, 72 h; active compounds read low. 2.3% of 94,000 active. activity change, % at 10 µM. AID 1159554; in the data active = activity change below about -80%; inconclusive = no clear call, values can overlap the other calls
# T cruzi growth-2 = inhibitors of T. cruzi proliferation; AID 651739; 72% of 5,600 active; inhibition, % at 8.35 µM; shares compounds with T cruzi growth-1; T. cruzi beta-gal in NIH3T3, GalScreen luminescence, 90 h;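 active = mean replicate inhibition above about 95% and at least 55% of replicates individually reaching it, limit read from the data; inconclusive = only one of the two criteria is met; inactive = neither criterion is met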
# T cruzi growth-3 = inhibitors of T. cruzi proliferation; shares compounds with T cruzi growth-1; T. cruzi beta-gal in NIH3T3, GalScreen luminescence, 90 h; inhibition, % at 2.09 µM; 21% of 5,600 active; AID 651740;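 active = mean inhibition above about 95%, with at least 55% of replicates also reaching it, limit read from the data; inconclusive = meets just one of the two conditions; inactive = meets neither condition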;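 note: plate controls were neutral control median for no effect and positive control median for full effect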
# 3T3 cytotox = cytotoxicity in mouse NIH/3T3 fibroblasts; shares compounds with T cruzi growth-1; NIH/3T3 viability, CellTiter-Glo ATP luminescence, 90 h; cytotoxicity (signal decrease), % at 8.35 µM; 14% of 5,600 active; AID 651742;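 active = mean signal decrease across replicates above about 35% based on untreated-well scatter, with enough replicates individually passing, limit read from the data; inconclusive = no rule stated though some were filed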;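 note: 0% = median of neutral control wells and 100% = median of positive control wells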
# NIH3T3 tox 2 = kills mouse NIH/3T3 fibroblasts | shares compounds with T cruzi growth-1 | NIH/3T3 viability, CellTiter-Glo ATP luminescence, 90 h | inhibition, % at 24.9 µM | 56% of 5,600 active | AID 651744;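 active = mean loss of cell viability signal at or above a set limit, and enough replicates individually reaching it; inconclusive = meets only the mean limit or only the replicate share; inactive = meets neither condition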;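 note: 0% = median of neutral control wells and 100% = median of positive control wells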
# An asterisk follows results filed as active; ? = inconclusive; nt = no result shown. An excerpt weighted towards active compounds, which were near 5.8% of everything screened.
SMILES,T cruzi growth-1,GASC1 inh,IDH1 mut inh,Pf Dd2 growth,T cruzi growth-2,T cruzi growth-3,3T3 cytotox,NIH3T3 tox 2
Cc1ccc(S(=O)(=O)N(C)C[C@H]2Oc3ncc(C#CCC(C)C)cc3C(=O)N([C@H](C)CO)C[C@@H]2C)cc1,110*,-3,-4,-30,?,52,4,33*
N#C[C@@H]1[C@@H](c2ccc(C#Cc3ccccc3F)cc2)[C@H](CO)N1C(=O)C1CCCCC1,87,-7,nt,-69,nt,nt,nt,nt
C[C@@H]1CN([C@@H](C)CO)C(=O)c2cc(NS(=O)(=O)c3ccc(Cl)cc3)ccc2O[C@@H]1CN(C)Cc1ccc(-c2ccccc2)cc1,?,-3,1,20,?,58,82*,103*
Cc1cc(C(=O)Nc2cccc3c2O[C@@H](CN(C)S(C)(=O)=O)[C@@H](C)CN([C@@H](C)CO)C3=O)n(C)n1,61,0,nt,-9,nt,nt,nt,nt
C[C@@H]1CN([C@@H](C)CO)C(=O)c2cc(C3=CCCCC3)cnc2O[C@H]1CN(C)Cc1cccc(F)c1,115*,-3,-1,-15,105*,26,14,105*
COc1ccccc1C#Cc1ccc([C@@H]2[C@@H](C#N)N(C(=O)C3CC3)[C@H]2CO)cc1,99*,-2,nt,-33,108*,86,-9,34*
O=C(Nc1ccccc1)N1CCCCN2[C@H](CO)[C@H](c3ccc(-c4ccccc4)cc3)[C@@H]2C1,112*,0,nt,-33,109*,32,-14,13
N#C[C@@H]1[C@H](c2ccc(C#CC3CC3)cc2)[C@@H](CO)N1S(=O)(=O)c1ccccc1,?,0,nt,-70,103*,109*,8,-4
O=C(N[C@H]1CC[C@H](CCNS(=O)(=O)c2ccccc2)O[C@@H]1CO)c1cccc(F)c1,-32,1,0,-9,nt,nt,nt,nt
COc1ccc(C#Cc2cnc3c(c2)C(=O)N([C@H](C)CO)C[C@H](C)[C@H](CN(C)C)O3)cc1,101*,22,2,-59,80,25,12,65*
CNC[C@H]1Oc2c(NC(=O)NC3CCCCC3)cccc2C(=O)N([C@@H](C)CO)C[C@H]1C,-10,0,0,12,nt,nt,nt,nt
C[C@@H]1CN([C@@H](C)CO)C(=O)CCCn2cc(nn2)CO[C@@H]1CN(C)C(=O)c1ccc(N2CCN(C)CC2)cc1,9,0,1,-16,nt,nt,nt,nt
CC(C)C#Cc1ccc2c(c1)O[C@@H](CN(C)CC1CCCC1)[C@H](C)CN([C@H](C)CO)S2(=O)=O,92*,-3,0,-47,105*,98*,55*,104*
Cc1ccc(S(=O)(=O)Nc2ccc3c(c2)C(=O)N([C@@H](C)CO)C[C@@H](C)[C@@H](CN(C)C(=O)Nc2ccc(F)cc2)OCCCC[C@H](C)O3)cc1,-2,0,1,-72,nt,nt,nt,nt
N#C[C@H]1[C@@H](c2ccc(C3=CCCC3)cc2)[C@@H](CO)N1C(=O)C1CCCC1,30,-1,1,10,nt,nt,nt,nt
C[C@H](CO)N1C[C@H](C)[C@H](CN(C)Cc2ccc(-c3ccccc3)cc2)OCc2ccccc2-c2c(n(C)c3ccccc23)C1=O,nt,-1,nt,?,nt,nt,nt,nt
N#C[C@H]1[C@H](c2ccc(C#Cc3ccc(F)cc3)cc2)[C@H](CO)N1C(=O)C1CC1,114*,-2,nt,-29,102*,76,-13,80*
C[C@@H]1CN([C@@H](C)CO)S(=O)(=O)c2ccc(C#CC3CC3)cc2O[C@@H]1CN(C)C(=O)Cc1ccncc1,88,-1,nt,-52,nt,nt,nt,nt
CO[C@@H]1CN(C)C(=O)c2cc(NC(=O)C3CCC3)ccc2OC[C@H](C)N(C(=O)NC(C)C)C[C@H]1C,nt,-1,0,nt,nt,nt,nt,nt
